From ChEMBL document CHEMBL3774312, “5-Substituted 3-isopropyl-7-[4-(2-pyridyl)benzyl]amino-1(2)H-pyrazolo[4,3-d]pyrimidines with anti-proliferative activity as potent and selective inhibitors of cyclin-dependent kinases” (Eur J Med Chem, 2016)
pIC50: −log10 of the molar value. The source made the active and inactive calls. The calls are words filed in the database; no cut-off is given here.

Experiments:
[1] = target: Cyclin-dependent kinase 2/cyclin E1 (Homo sapiens, UniProt P24941); assay: Inhibition of CDK2/Cyclin E (unknown origin) expressed in sf9 cells using histone H1 as substrate in presence of [gamma33P]-ATP; assay type: cell-based
[2] = target: Cyclin-dependent kinase 5 (Homo sapiens, UniProt Q00535); assay: Inhibition of CDK5 (unknown origin) using histone H1 as substrate in presence of [gamma33P]-ATP
[3] = test system: MCF7; assay: Cytotoxicity against human MCF7 cells assessed as reduction in cell viability after 72 hrs by calcein AM staining based fluorescence assay; assay type: functional; conditions: for pIC50: MCF7, 72 h
Procedure, shortened: (§1)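 Cells were grown in DMEM with 10% FBS, penicillin and streptomycin at 37 °C in 5% CO2. Three doses were tested in triplicate for 72 h.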

[4] = test system: K562; assay: Cytotoxicity against human K562 cells assessed as reduction in cell viability after 72 hrs by calcein AM staining based fluorescence assay; assay type: functional; conditions: K562, 72 h; procedure, shortened: as §1
[5] = (§2) Cytotoxicity against human HCT116 cells assessed as reduction in cell viability after 72 hrs by calcein AM staining based fluorescence assay; assay type: functional; conditions: HCT-116, 72 h
Procedure, shortened: (§3)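 Cells were grown in DMEM with 10% FBS, penicillin and streptomycin at 37 °C in 5% CO2. Three doses were tested in triplicate for 72 h. Live cells were read by Calcein AM fluorescence at 485/538 nm.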

[6] = Cytotoxicity against human G361 cells assessed as reduction in cell viability after 72 hrs by calcein AM staining based fluorescence assay; assay type: functional; conditions: G-361, 72 h; procedure, shortened: as §1
[7] = target: Cyclin-dependent kinase 2 (Homo sapiens) (UniProt P24941); assay: Inhibition of CDK2 in human G361 cells assessed as reduction in phosphorylation of RNA polymerase 2 at C-terminus at 15 uM incubated for 0.5 to 24 hrs by immunoblotting analysis; assay type: cell-based; conditions: G-361
Procedure, shortened: (§4)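 Treated G361 cells were lysed in Laemmli buffer, run on SDS-PAGE and blotted to nitrocellulose. Blots were probed overnight with antibodies to RNA polymerase II phosphorylated at S5 and S2, and to total RNA polymerase II (ARNA-3). Peroxidase secondaries were then applied and signal was detected by ECL with a CCD camera.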

[8] = target: Cyclin-dependent kinase 2 (Homo sapiens) (UniProt P24941); assay: Inhibition of CDK2 in human G361 cells assessed as reduction in phosphorylation of RNA polymerase 2 at C-terminus at 1.5 to 15 uM incubated for 24 hrs by immunoblotting analysis; assay type: cell-based; conditions: G-361; procedure, shortened: as §4
[9] = test system: G-361; assay: Induction of apoptosis in human G361 cells assessed as caspase7 activation using Ac-DEVD-AMC as substrate at IC50 preincubated for 24 hrs followed by substrate addition measured after 3 hrs by fluorescence assay; assay type: functional, cell-based
[10] = test system: G-361; assay: Induction of apoptosis in human G361 cells assessed as caspase3 activation using Ac-DEVD-AMC as substrate at IC50 preincubated for 24 hrs followed by substrate addition measured after 3 hrs by fluorescence assay; assay type: functional, cell-based
[11] = test system: G-361; assay: Induction of apoptosis in human G361 cells assessed as caspase3 activation using Ac-DEVD-AMC as substrate at 5 times IC50 preincubated for 24 hrs followed by substrate addition measured after 3 hrs by fluorescence assay; assay type: functional, cell-based
[12] = test system: G-361; assay: Induction of apoptosis in human G361 cells assessed as caspase7 activation using Ac-DEVD-AMC as substrate at 5 times IC50 preincubated for 24 hrs followed by substrate addition measured after 3 hrs by fluorescence assay; assay type: functional, cell-based
[13] = target: Cyclin-dependent kinase 2 (Homo sapiens) (UniProt P24941); assay: Inhibition of CDK2 in human G361 cells assessed as reduction in phosphorylation of RNA polymerase 2 at C-terminus at 1 uM incubated for 0.5 to 24 hrs by immunoblotting analysis; assay type: cell-based; conditions: G-361; procedure, shortened: as §4
[14] = test system: MCF7; assay: Cell cycle arrest in BrdU pulse-labelled human MCF7 cells assessed as decrease in cell at S phase at 2500 to 20000 nM after 24 hrs by propidium iodide staining based flow cytometry; assay type: functional
[15] = test system: MCF7; assay: Cell cycle arrest in BrdU pulse-labelled human MCF7 cells assessed as accumulation at late S phase at 2500 to 20000 nM after 24 hrs by propidium iodide staining based flow cytometry; assay type: functional
[16] = test system: MCF7; assay: Cell cycle arrest in BrdU pulse-labelled human MCF7 cells assessed as accumulation at late G2/M phase at 2500 to 20000 nM after 24 hrs by propidium iodide staining based flow cytometry; assay type: functional
[17] = test system: HCT-116; assay: as §2; assay type: functional; procedure, shortened: as §3
[18] = test system: MCF7; assay: Cell cycle arrest in BrdU pulse-labelled human MCF7 cells assessed as accumulation at subG1 phase at 2500 to 20000 nM after 24 hrs by propidium iodide staining based flow cytometry; assay type: functional
[19] = target: Cyclin-dependent kinase 2 (Homo sapiens) (UniProt P24941); assay: Inhibition of CDK2 in human G361 cells assessed as reduction in phosphorylation of RNA polymerase 2 at C-terminus at 0.75 uM incubated for 0.5 to 24 hrs by immunoblotting analysis; assay type: cell-based; conditions: G-361; procedure, shortened: as §4
[20] = target: Cyclin-dependent kinase 2 (Homo sapiens) (UniProt P24941); assay: Inhibition of CDK2 in human G361 cells assessed as reduction in phosphorylation of RNA polymerase 2 at C-terminus at 0.075 to 0.75 uM incubated for 24 hrs by immunoblotting analysis; assay type: cell-based; conditions: G-361; procedure, shortened: as §4
[21] = test system: MCF7; assay: Cell cycle arrest in BrdU pulse-labelled human MCF7 cells assessed as accumulation at late S phase at 500 to 5000 nM after 24 hrs by propidium iodide staining based flow cytometry; assay type: functional
[22] = test system: MCF7; assay: Cell cycle arrest in BrdU pulse-labelled human MCF7 cells assessed as accumulation at subG1 phase at 500 to 5000 nM after 24 hrs by propidium iodide staining based flow cytometry; assay type: functional
[23] = test system: MCF7; assay: Cell cycle arrest in BrdU pulse-labelled human MCF7 cells assessed as accumulation at late G2/M phase at 500 to 5000 nM after 24 hrs by propidium iodide staining based flow cytometry; assay type: functional
[24] = test system: MCF7; assay: Cell cycle arrest in BrdU pulse-labelled human MCF7 cells assessed as decrease in cells at S phase at 500 to 5000 nM after 24 hrs by propidium iodide staining based flow cytometry; assay type: functional
[25] = target: Cyclin-dependent kinase 2 (Homo sapiens) (UniProt P24941); assay: Inhibition of CDK2 in human G361 cells assessed as reduction in phosphorylation of RNA polymerase 2 at C-terminus at 2.4 to 24 uM incubated for 24 hrs by immunoblotting analysis; assay type: cell-based; conditions: G-361; procedure, shortened: as §4
[26] = test system: MCF7; assay: Cell cycle arrest in BrdU pulse-labelled human MCF7 cells assessed as accumulation at late S phase at 8 to […] after 24 hrs by propidium iodide staining based flow cytometry; assay type: functional
[27] = test system: MCF7; assay: Cell cycle arrest in BrdU pulse-labelled human MCF7 cells assessed as accumulation at late G2/M phase at 8 to […] after 24 hrs by propidium iodide staining based flow cytometry; assay type: functional
[28] = test system: MCF7; assay: Cell cycle arrest in BrdU pulse-labelled human MCF7 cells assessed as accumulation at subG1 phase at 8 to […] after 24 hrs by propidium iodide staining based flow cytometry; assay type: functional
[29] = test system: MCF7; assay: Cell cycle arrest in BrdU pulse-labelled human MCF7 cells assessed as decrease in cells at S phase at 8 to […] after 24 hrs by propidium iodide staining based flow cytometry; assay type: functional
[30] = test system: MCF7; assay: Cell cycle arrest in BrdU pulse-labelled human MCF7 cells assessed as accumulation at late G2/M phase at 8 to 250 nM after 24 hrs by propidium iodide staining based flow cytometry; assay type: functional
[31] = test system: MCF7; assay: Cell cycle arrest in BrdU pulse-labelled human MCF7 cells assessed as accumulation at subG1 phase at 8 to 250 nM after 24 hrs by propidium iodide staining based flow cytometry; assay type: functional
[32] = test system: MCF7; assay: Cell cycle arrest in BrdU pulse-labelled human MCF7 cells assessed as accumulation at late S phase at 8 to 250 nM after 24 hrs by propidium iodide staining based flow cytometry; assay type: functional
[33] = test system: MCF7; assay: Cell cycle arrest in BrdU pulse-labelled human MCF7 cells assessed as decrease in cells at S phase at 8 to 250 nM after 24 hrs by propidium iodide staining based flow cytometry; assay type: functional

Chain of Cyclin-dependent kinase 5 (Q00535 whole entry): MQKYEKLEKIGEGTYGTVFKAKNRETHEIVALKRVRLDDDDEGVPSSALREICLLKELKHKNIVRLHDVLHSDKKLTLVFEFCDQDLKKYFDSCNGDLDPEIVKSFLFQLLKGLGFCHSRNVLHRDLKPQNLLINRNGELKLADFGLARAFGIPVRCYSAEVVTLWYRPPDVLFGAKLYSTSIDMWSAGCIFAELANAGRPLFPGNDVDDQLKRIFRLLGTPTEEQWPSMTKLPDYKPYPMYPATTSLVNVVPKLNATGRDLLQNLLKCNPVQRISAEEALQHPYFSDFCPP

pIC50 [1]	pIC50 [2]	Compound	pIC50 [3]	pIC50 [4]	pIC50 [5]	pIC50 [6]	other results
7.02	–	CC(C)c1n[nH]c2c(NCc3ccc(-c4ccccn4)cc3)nc(N[C@H]3CC[C@H](N)CC3)nc12	6.32	6.23	6.14	6.13	inhibition [7]: Active; inhibition [8]: Active; Activity [9]: Active; Activity [10]: Active; Activity [11]: Active; Activity [12]: Active
6.88	–	CC(C)c1n[nH]c2c(NCc3ccc(-c4ccccn4)cc3)nc(N3CCN(CCO)CC3)nc12	6.71	6.84	6.46	6.74	–
5.83	–	COc1ccc(CNc2nc(NCc3ccc(-c4ccccn4)cc3)c3[nH]nc(C(C)C)c3n2)cc1	5.28	5.40	4.76	5.13	Activity [14]: Active; Activity [15]: Active; Activity [3]: Dose-dependent effect; Activity [16]: Active; Activity [17]: Dose-dependent effect; Activity [18]: Active
7.74	8.10	CC(C)c1n[nH]c2c(NCc3ccc(-c4ccccn4)cc3)nc(NCCN)nc12	7.21	7.20	6.64	6.64	–
7.27	–	CCC(CO)Nc1nc(NCc2ccc(-c3ccccn3)cc2)c2[nH]nc(C(C)C)c2n1 (configuration not stated)	7.28	–	6.96	7.17	Activity [26]: Active; Activity [27]: Active; Activity [28]: Active; Activity [3]: Dose-dependent effect; Activity [17]: Dose-dependent effect; Activity [29]: Active
6.33	–	CC(C)c1n[nH]c2c(NCc3ccc(-c4ccccn4)cc3)nc(NCCN(C)C)nc12	6.65	6.90	6.41	6.19	–

Continued, molecule first:

Compound	pIC50 [1]	pIC50 [2]	pIC50 [3]	pIC50 [4]	pIC50 [5]	pIC50 [6]	other results
CC(C)c1n[nH]c2c(NCc3ccc(-c4ccccn4)cc3)nc(N3CCCCC3CCO)nc12 (configuration not stated)	7.62	7.43	6.88	6.78	6.85	6.69	–
CC(C)c1n[nH]c2c(NCc3ccc(-c4ccccn4)cc3)nc(N3CCSCC3)nc12	7.21	–	6.28	6.23	6.03	6.06	–
CC(C)c1n[nH]c2c(NCc3ccc(-c4ccccn4)cc3)nc(N3CCNCC3)nc12	7.30	–	7.68	7.77	7.06	7.19	–
CC(C)c1n[nH]c2c(NCc3ccc(-c4ccccn4)cc3)nc(N3CCOCC3)nc12	7.74	–	6.79	6.96	6.57	6.71	inhibition [13]: Active; Activity [9]: inactive; Activity [10]: inactive; Activity [11]: Active; Activity [12]: Active
CSc1nc(NCc2ccc(-c3ccccn3)cc2)c2[nH]nc(C(C)C)c2n1	7.32	–	6.09	6.11	5.55	5.85	–
CC(C)c1n[nH]c2c(NCc3ccc(-c4ccccn4)cc3)nc(N[C@@H]3CCCC[C@H]3N)nc12 (relative stereo)	7.34	7.36	6.53	6.76	6.37	6.32	–
CC(C)c1n[nH]c2c(NCc3ccc(-c4ccccn4)cc3)nc(NCCO)nc12	7.51	7.31	7.29	7.42	7.57	7.41	–
CC(C)c1n[nH]c2c(NCc3ccc(-c4ccccn4)cc3)nc(NCC(C)(C)O)nc12	8.05	–	7.62	7.54	7.07	7.32	inhibition [19]: Active; Activity [9]: Active; inhibition [20]: Active; Activity [10]: Active; Activity [11]: Active; Activity [12]: Active
CC(C)c1n[nH]c2c(NCc3ccc(-c4ccccn4)cc3)ncnc12	6.71	–	–	–	5.91	6.06	Activity [21]: Active; Activity [22]: Active; Activity [23]: Active; Activity [3]: Dose-dependent effect; Activity [17]: Dose-dependent effect; Activity [24]: Active
CC[C@H](CO)Nc1nc(NCc2ccccc2)c2[nH]nc(C(C)C)c2n1	–	–	–	–	–	–	inhibition [25]: Active
CC(C)c1n[nH]c2c(NCc3ccc(-c4ccccn4)cc3)nc(S(C)(=O)=O)nc12	7.15	–	6.34	6.19	5.94	6.10	–
CC[C@H](CO)Nc1nc(NCc2ccc(-c3ccccn3)cc2)c2ncn(C(C)C)c2n1	–	–	6.80	6.76	6.46	6.30	–
CC(C)c1n[nH]c2c(NCc3ccc(-c4ccccn4)cc3)nc(NCc3ccc(-c4ccccn4)cc3)nc12	5.84	5.44	5.62	5.60	5.14	5.44	–
CC(C)c1n[nH]c2c(NCc3ccc(-c4ccccn4)cc3)nc(NCC(O)CN)nc12 (configuration not stated)	7.29	7.77	6.51	6.15	6.11	5.99	Activity [30]: Active; Activity [3]: Dose-dependent effect; Activity [31]: Active; Activity [17]: Dose-dependent effect; Activity [32]: Active; Activity [33]: Active
CC(C)c1n[nH]c2c(NCc3ccc(-c4ccccn4)cc3)nc(NCC(O)CO)nc12 (configuration not stated)	7.92	7.68	7.23	7.33	7.06	7.14	–
CC[C@H](CO)Nc1nc(NCc2ccccc2)c2ncn(C(C)C)c2n1 [SELICICLIB]	–	–	4.91	–	4.84	–	–
